Assay [1] can be described thus: Growth inhibition of human SRA 01/04 cells at 32 uM after 4 days by Alamar blue assay. Format: functional. To be noted: 96 h, read-out: GI. The essentials:
(§1)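 SRA01/04 human lens epithelial cells grown in DMEM with 20% heat-inactivated FBS plus penicillin/streptomycin/neomycin, 37 °C, 5% CO₂. Seeded at 3 × 10³ cells/well and treated in DMEM with varied flavonoid concentrations for up to 4 days. Alamar Blue added for the final 2 h, fluorescence read at ex 530/em 590 nm. Inhibition taken from the day 4 minus day 0 fluorescence change, treated versus control. n = 4, mean ± SD.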
(In general: Resazurin is reduced to fluorescent resorufin, in cell work by metabolically active cells.)

Assay [2] is described as follows: […] human SRA 01/04 cells assessed as inhibition of PMA-induced proMMP9 expression after 24 hrs by gelatin zymographic analysis. Format: functional, cell-based.
For assay [3], the species on record is Homo sapiens. In words: Growth inhibition of human SRA 01/04 cells assessed as reduction in PCNA expression at 64 uM after 4 days by Western blot analysis. The format is functional. A digest of the protocol:
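SRA01/04 cells plated at 2 × 10⁵ cells/dish, then harvested and lysed in RIPA buffer (pH 7.5 Tris–HCl, with orthovanadate, PMSF and protease inhibitors). 7 µg protein run on 12.5% SDS-PAGE and transferred to PVDF. Probed overnight at 4 °C with mouse anti-PCNA or anti-β-actin, then alkaline phosphatase secondary for 1 h at room temperature. Bands developed with BCIP/NBT.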

The species entered for assay [4] is Homo sapiens. The assay is described as follows: Growth inhibition of human SRA 01/04 cells after 4 days by Alamar blue assay. Format: functional. The essentials: as §1
Assay [5] can be described thus: Growth inhibition of human SRA 01/04 cells at 64 uM after 4 days by Alamar blue assay. Format: functional. Particulars: 96 h, read-out: GI. The essentials: as §1

Calls of active or inactive are those of the source. The calls are words filed in the database; no cut-off is given here.

Take `COc1ccc(-c2cc(=O)c3c(OC)c(OC)c(OC)c(OC)c3o2)cc1` [TANGERETIN]: the inhibition of growth at 32 µM in assay [1] was found to be 75.9%.

As to `COc1cc(OC)cc(-c2cc(=O)c3c(OC)c(OC)c(OC)c(OC)c3o2)c1`, in assay [1], the inhibition of growth at 32 µM came to 59.9%.

As to `COc1cccc(-c2cc(=O)c3c(OC)c(OC)c(OC)c(OC)c3o2)c1`, in assay [1], the inhibition of growth at 32 µM came out at 42%.

For the molecule `COc1c(OC)c(O)c2c(=O)cc(-c3ccc(O)cc3)oc2c1OC` [XANTHOMICROL], the inhibition of growth at 32 µM in assay [1] was determined as 42.3%.

In the case of `COc1c(OC)c(OC)c2c(=O)cc(-c3ccc(O)cc3)oc2c1OC`, the inhibition of growth at 32 µM in assay [1] stood at 32%.

For the molecule `COc1c(OC)c(OC)c2c(=O)cc(-c3cccc(O)c3)oc2c1OC`, in assay [1], the inhibition of growth at 32 µM came to 18.3%.

Turning to `COc1ccccc1-c1cc(=O)c2c(OC)c(OC)c(OC)c(OC)c2o1`, the inhibition of growth at 32 µM in assay [1] stood at 23.3%.

For orientation: IC50 means the concentration that inhibits the measured activity by half. Regarding `COc1c(OC)c(OC)c2c(=O)cc(-c3c(O)cccc3O)oc2c1OC`, in assay [1], the inhibition of growth at 32 µM is 5.1%. In addition, the IC50 in assay [2] came out at 55 µM.

With `COc1c(OC)c(OC)c2c(=O)cc(-c3ccc(O)c(O)c3)oc2c1OC`, in assay [1], the inhibition of growth at 32 µM stood at 26.5%.

On to `COc1cccc(OC)c1-c1cc(=O)c2c(OC)c(OC)c(OC)c(OC)c2o1`, for which the inhibition of growth at 32 µM in assay [1] was 75.9%. Moreover, in assay [2], the half-inhibitory concentration (IC50) was greater than 64 µM.

Regarding `COc1ccc(-c2cc(=O)c3c(O)c(OC)c(OC)c(OC)c3o2)cc1OC` [5-DEMETHYLNOBILETIN], the inhibition of growth at 32 µM in assay [1] was found to be 17.2%.

For the molecule `COc1cc(-c2cc(=O)c3c(OC)c(OC)c(OC)c(OC)c3o2)ccc1O`, the inhibition of growth at 32 µM in assay [1] turned out to be 30.7%.

Take `COc1c(OC)c(OC)c2c(=O)cc(-c3ccccc3O)oc2c1OC`: in assay [1], the inhibition of growth at 32 µM stood at 4.2%.

In the case of `COc1c(OC)c(O)c2c(=O)cc(-c3ccccc3O)oc2c1OC`, the inhibition of growth at 32 µM in assay [1] came to 30.7%. Moreover, the IC50 in assay [2] was greater than 64 µM.

For `COc1ccc(-c2cc(=O)c3c(OC)c(OC)c(OC)c(OC)c3o2)cc1OC` [NOBILETIN], in assay [1], the inhibition of growth at 32 µM turned out to be 47.4%. For the same molecule, the “growth inhibition (GI)” value in assay [3] was “Active”. In assay [4], the “growth inhibition (GI)” value was “Dose-dependent effect”. Besides, in assay [5], the inhibition of growth at 64 µM came out at 80%.

Turning to `COc1c(OC)c(OC)c2c(=O)cc(-c3cc(O)cc(O)c3)oc2c1OC`, in assay [1], the inhibition of growth at 32 µM amounted to 11.5%.

For the molecule `COc1cc(-c2cc(=O)c3c(O)c(OC)c(OC)c(OC)c3o2)ccc1O`, the inhibition of growth at 32 µM in assay [1] is 64.1%.

These data come from ChEMBL document CHEMBL2311307, “Polymethoxyflavones as agents that prevent formation of cataract: nobiletin congeners show potent growth inhibitory effects in human lens epithelial cells” (Bioorg Med Chem Lett, 2013).
